Measured values published in ChEMBL document CHEMBL1151259, “Hemisynthetic secofriedelane triterpenes with inhibitory activity against the growth of human tumor cell lines in vitro” (J Nat Prod, 2004).
pIC50: −log10 of the molar value.

Columns and labels:
SF-268 = experiment: Cytotoxicity against human SF268 cells after 48 hrs by SRB assay; assay type: functional, cell-based; conditions: SF-268, 48 h
How it was run: (§1)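 Compounds dissolved in DMSO and freshly diluted in culture medium, final DMSO 0.25%. Growth inhibition read by sulforhodamine B protein staining per the NCI screening protocol. Doxorubicin as positive control. GI50 given as mean ± SEM of 3-6 independent experiments, each in duplicate.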

MCF7 = experiment: Cytotoxicity against human MCF7 cells after 48 hrs by SRB assay; assay type: functional, cell-based; conditions: MCF7, 48 h; how it was run: as §1
NCI-H460 = experiment: Cytotoxicity against human NCI-H460 cells after 48 hrs by SRB assay; assay type: functional, cell-based; conditions: NCI-H460, 48 h; how it was run: as §1
[1] = Antiproliferative activity against human lymphocytes; assay type: cell-based; conditions: Lymphocyte

Molecule `CC(=O)[C@@]1(C)CC[C@H]2[C@@](C)(CC[C@@]3(C)[C@@H]4CC(C)(C)CC[C@]4(C)CC[C@]23C)[C@@H]1CC(=O)O` has a GI50 (SF-268) of 12.9 µM, a GI50 (MCF7) of 10.9 µM and a GI50 (NCI-H460) of 17.6 µM.

With `COC(=O)C[C@H]1[C@]2(C)CC[C@@]3(C)[C@@H]4CC(C)(C)CC[C@]4(C)CC[C@]3(C)[C@H]2CC[C@]1(C)C(C)=O` the GI50 (SF-268) was 106 µM, the GI50 (MCF7) was 101 µM and the GI50 (NCI-H460) was 93.9 µM.

In the case of `CC(=O)[C@@]1(C)CC[C@H]2[C@@](C)(CC[C@@]3(C)[C@@H]4CC(C)(C)CC[C@]4(C)CC[C@]23C)[C@@H]1CCC(=O)O`, the GI50 (SF-268) was 24.6 µM, the GI50 (MCF7) was 26.9 µM and the GI50 (NCI-H460) was 32.8 µM.

`CC1(C)CC[C@]2(C)CC[C@]3(C)[C@H]4CC[C@@]5(C)[C@@H](CCC(=O)[C@@]5(C)O)[C@]4(C)CC[C@@]3(C)[C@@H]2C1` showed a GI50 (SF-268) of over 110 µM, a GI50 (MCF7) of over 110 µM and a GI50 (NCI-H460) of over 110 µM.

`CC1(C)CC[C@]2(C)CC[C@]3(C)[C@H]4CC[C@@]5(C)[C@@H](CCC(=O)[C@]5(C)O)[C@]4(C)CC[C@@]3(C)[C@@H]2C1` showed a GI50 (SF-268) of over 50 µM, a GI50 (MCF7) of over 50 µM and a GI50 (NCI-H460) of over 50 µM.

`COC(=O)CC[C@H]1[C@]2(C)CC[C@@]3(C)[C@@H]4CC(C)(C)CC[C@]4(C)CC[C@]3(C)[C@H]2CC[C@]1(C)C(C)=O` showed a GI50 (SF-268) of over 110 µM, a GI50 (MCF7) of over 110 µM and a GI50 (NCI-H460) of over 110 µM.

In the case of `C[C@@H](C(=O)O)[C@@]1(C)CC[C@H]2[C@@](C)(CC[C@@]3(C)[C@@H]4CC(C)(C)CC[C@]4(C)CC[C@]23C)[C@@H]1CC=O`, the pIC50 (SF-268) was 5.27, the pIC50 (MCF7) was 5.27 and the pIC50 (NCI-H460) was 5.27. The pIC50 [1] was 4.97.

Molecule `COc1cccc2c1C(=O)c1c(O)c3c(c(O)c1C2=O)C[C@@](O)(C(=O)CO)C[C@@H]3O[C@H]1C[C@H](N)[C@H](O)[C@H](C)O1` [DOXORUBICIN] has a GI50 (SF-268) of 0.094 µM, a GI50 (MCF7) of 0.0428 µM and a GI50 (NCI-H460) of 0.094 µM.
